Experimental data reported in ChEMBL document CHEMBL3425426, “Discovery of DS-1558: A Potent and Orally Bioavailable GPR40 Agonist” (ACS Med Chem Lett, 2015).
Active and inactive are the calls of the source.

Experiments:
[1] = organism: Mus musculus; assay: Induction of glucose-stimulated insulin secretion in GPR40 knock out mouse pancreatic islets; format: functional
[2] = organism: Homo sapiens; assay: Selectivity for human GPR40 over NK1 receptor (unknown origin)
[3] = organism: Homo sapiens; assay: Selectivity for human GPR40 over KATP channel (unknown origin)
[4] = organism: Homo sapiens; assay: Selectivity for human GPR40 over kappa opioid receptor (unknown origin)
[5] = organism: Homo sapiens; assay: Selectivity for human GPR40 over calcium channel L-type dihydropyridine binding site (unknown origin)
[6] = organism: Homo sapiens; assay: Selectivity for human GPR40 over EP4 receptor (unknown origin)
[7] = organism: Homo sapiens; assay: Selectivity for human GPR40 over IL1 receptor (unknown origin)
[8] = organism: Homo sapiens; assay: Selectivity for human GPR40 over adenosine A3 receptor (unknown origin)
[9] = organism: Homo sapiens; assay: Selectivity for human GPR40 over human ERG channel
[10] = target: T1, Peroxisome proliferator-activated receptor gamma (Homo sapiens) (UniProt P37231); assay: Agonist activity at PPARgamma (unknown origin) up to 100 uM
T1 sequence (whole entry): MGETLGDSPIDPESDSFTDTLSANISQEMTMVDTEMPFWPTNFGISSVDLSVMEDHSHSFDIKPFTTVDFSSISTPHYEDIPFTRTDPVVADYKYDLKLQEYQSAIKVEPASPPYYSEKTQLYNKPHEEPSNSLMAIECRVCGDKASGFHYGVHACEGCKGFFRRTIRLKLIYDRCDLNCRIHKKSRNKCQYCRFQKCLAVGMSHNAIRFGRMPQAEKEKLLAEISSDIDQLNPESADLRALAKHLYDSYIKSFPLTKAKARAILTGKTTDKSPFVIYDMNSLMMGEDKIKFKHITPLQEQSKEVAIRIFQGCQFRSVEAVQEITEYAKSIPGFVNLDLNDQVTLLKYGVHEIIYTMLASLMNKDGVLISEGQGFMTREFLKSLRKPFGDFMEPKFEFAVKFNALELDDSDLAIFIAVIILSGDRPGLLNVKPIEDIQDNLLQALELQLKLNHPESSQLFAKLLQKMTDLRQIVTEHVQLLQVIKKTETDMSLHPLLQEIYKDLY

[11] = test system: Rattus norvegicus; assay: Reduction in glucose excursion in ZDF rat at 0.1 mg/kg, po dosed 30 mins before glucose challenge by OGTT method; format: functional, organism-based; parameters: dose 0.1 mg/kg
In short: (§1)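 Male Zucker diabetic fatty rats, 9 weeks old, n = 6 per group. Oral dose given 30 min before an oral glucose challenge of 2 g/kg. Plasma glucose and plasma insulin were followed over time after the challenge. Values are reported as mean ± standard error.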

[12] = organism: Homo sapiens; assay: Selectivity for human GPR40 over thyroid receptor receptor (unknown origin)
[13] = organism: Homo sapiens; assay: Selectivity for human GPR40 over GCR (unknown origin)
[14] = organism: Homo sapiens; assay: Selectivity for human GPR40 over 5HT1A receptor (unknown origin)
[15] = organism: Homo sapiens; assay: Selectivity for human GPR40 over nAchR alpha1 bungarotoxin binding site (unknown origin)
[16] = organism: Homo sapiens; assay: Selectivity for human GPR40 over muscarinic M2 receptor (unknown origin)
[17] = organism: Homo sapiens; assay: Selectivity for human GPR40 over central GABAA receptor muscimol binding site (unknown origin)
[18] = organism: Homo sapiens; assay: Selectivity for human GPR40 over adrenergic alpha1A receptor (unknown origin)
[19] = organism: Homo sapiens; assay: Selectivity for human GPR40 over central imidazoline I2 receptor (unknown origin)
[20] = organism: Homo sapiens; assay: Selectivity for human GPR40 over dopamine D4.2 receptor (unknown origin)
[21] = organism: Homo sapiens; assay: Selectivity for human GPR40 over bradykinin B1 receptor (unknown origin)
[22] = organism: Homo sapiens; assay: Selectivity for human GPR40 over adrenergic beta2 receptor (unknown origin)
[23] = organism: Homo sapiens; assay: Selectivity for human GPR40 over PAF receptor (unknown origin)
[24] = organism: Homo sapiens; assay: Selectivity for human GPR40 over phorbol ester receptor (unknown origin)
[25] = organism: Homo sapiens; assay: Selectivity for human GPR40 over histamine H3 receptor (unknown origin)
[26] = organism: Homo sapiens; assay: Selectivity for human GPR40 over endothelin ETA receptor (unknown origin)
[27] = organism: Homo sapiens; assay: Selectivity for human GPR40 over SERT (unknown origin)
[28] = organism: Homo sapiens; assay: Selectivity for human GPR40 over delta opioid receptor (unknown origin)
[29] = organism: Homo sapiens; assay: Selectivity for human GPR40 over androgen receptor (unknown origin)
[30] = organism: Homo sapiens; assay: Selectivity for human GPR40 over central GABAA receptor flunitrazepam binding site (unknown origin)
[31] = organism: Homo sapiens; assay: Selectivity for human GPR40 over neuropeptide YY2 receptor (unknown origin)
[32] = organism: Homo sapiens; assay: Selectivity for human GPR40 over sigma-2 receptor (unknown origin)
[33] = organism: Homo sapiens; assay: Selectivity for human GPR40 over adrenergic alpha1B receptor (unknown origin)
[34] = organism: Homo sapiens; assay: Selectivity for human GPR40 over NMDA receptor phencyclidine binding site (unknown origin)
[35] = organism: Homo sapiens; assay: Selectivity for human GPR40 over nAchR (unknown origin)
[36] = organism: Homo sapiens; assay: Selectivity for human GPR40 over histamine H1 receptor (unknown origin)
[37] = organism: Homo sapiens; assay: Selectivity for human GPR40 over adenosine A2A receptor (unknown origin)
[38] = organism: Homo sapiens; assay: Selectivity for human GPR40 over dopamine D3 receptor (unknown origin)
[39] = organism: Homo sapiens; assay: Selectivity for human GPR40 over ERalpha (unknown origin)
[40] = organism: Homo sapiens; assay: Selectivity for human GPR40 over kainate receptor (unknown origin)
[41] = organism: Homo sapiens; assay: Selectivity for human GPR40 over NET (unknown origin)
[42] = organism: Homo sapiens; assay: Selectivity for human GPR40 over P2X receptor (unknown origin)
[43] = test system: Rattus norvegicus; assay: Increase in plasma insulin level in ZDF rat at 0.1 mg/kg, po dosed 30 mins before glucose challenge by OGTT method; format: functional, organism-based; parameters: dose 0.1 mg/kg; in short: as §1
[44] = organism: Homo sapiens; assay: Selectivity for human GPR40 over dopamine D1 receptor (unknown origin)
[45] = organism: Mus musculus; assay: Induction of glucose-stimulated insulin secretion in wild type mouse pancreatic islets; format: functional
[46] = organism: Homo sapiens; assay: Selectivity for human GPR40 over rolipram binding receptor (unknown origin)
[47] = organism: Homo sapiens; assay: Selectivity for human GPR40 over P2Y receptor (unknown origin)
[48] = target: Free fatty acid receptor 1 (Homo sapiens, UniProt O14842); assay: Agonist activity at human GPR40 expressed in CHO cells assessed as calcium flux by FLIPR assay; format: functional, cell-based
Free fatty acid receptor 1, sequence (O14842 whole entry): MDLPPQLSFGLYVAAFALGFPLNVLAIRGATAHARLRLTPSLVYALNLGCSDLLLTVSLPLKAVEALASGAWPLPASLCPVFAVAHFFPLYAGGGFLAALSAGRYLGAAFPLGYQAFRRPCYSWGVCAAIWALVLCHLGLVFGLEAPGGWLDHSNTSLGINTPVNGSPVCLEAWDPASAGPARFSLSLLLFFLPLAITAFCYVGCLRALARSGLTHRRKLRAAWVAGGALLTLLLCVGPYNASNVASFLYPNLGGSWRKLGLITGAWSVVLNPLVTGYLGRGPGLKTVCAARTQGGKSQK

[49] = organism: Homo sapiens; assay: Selectivity for human GPR40 over histamine H2 receptor (unknown origin)
[50] = organism: Homo sapiens; assay: Selectivity for human GPR40 over NMDA receptor glycine binding site (unknown origin)
[51] = organism: Homo sapiens; assay: Selectivity for human GPR40 over adenosine A1 receptor (unknown origin)
[52] = test system: Rattus norvegicus; assay: Reduction in glucose excursion in ZDF rat at 0.03 mg/kg, po dosed 30 mins before glucose challenge by OGTT method; format: functional, organism-based; parameters: dose 0.03 mg/kg; in short: as §1
[53] = organism: Homo sapiens; assay: Selectivity for human GPR40 over DAT (unknown origin)
[54] = organism: Homo sapiens; assay: Selectivity for human GPR40 over MT1 receptor (unknown origin)
[55] = organism: Homo sapiens; assay: Selectivity for human GPR40 over sodium channel site 2 (unknown origin)
[56] = organism: Homo sapiens; assay: Selectivity for human GPR40 over bradykinin B2 receptor (unknown origin)
[57] = organism: Homo sapiens; assay: Selectivity for human GPR40 over calcium channel L-type benzothiazepine binding site (unknown origin)
[58] = organism: Homo sapiens; assay: Selectivity for human GPR40 over endothelin ETB receptor (unknown origin)
[59] = organism: Homo sapiens; assay: Selectivity for human GPR40 over GPR103 (unknown origin)
[60] = organism: Homo sapiens; assay: Selectivity for human GPR40 over dopamine D2S receptor (unknown origin)
[61] = organism: Homo sapiens; assay: Selectivity for human GPR40 over muscarinic M1 receptor (unknown origin)
[62] = organism: Homo sapiens; assay: Selectivity for human GPR40 over adrenergic alpha1D receptor (unknown origin)
[63] = organism: Homo sapiens; assay: Selectivity for human GPR40 over muscarinic M3 receptor (unknown origin)
[64] = organism: Homo sapiens; assay: Selectivity for human GPR40 over sigma-1 receptor (unknown origin)
[65] = organism: Homo sapiens; assay: Selectivity for human GPR40 over EGF receptor (unknown origin)
[66] = organism: Homo sapiens; assay: Selectivity for human GPR40 over neuropeptide YY1 receptor (unknown origin)
[67] = organism: Homo sapiens; assay: Selectivity for human GPR40 over mu opioid receptor (unknown origin)
[68] = organism: Homo sapiens; assay: Selectivity for human GPR40 over CysLT1 receptor (unknown origin)
[69] = organism: Homo sapiens; assay: Selectivity for human GPR40 over GABA transporter (unknown origin)
[70] = organism: Homo sapiens; assay: Selectivity for human GPR40 over 5HT3 receptor (unknown origin)
[71] = organism: Homo sapiens; assay: Selectivity for human GPR40 over central GABAB1A receptor (unknown origin)
[72] = organism: Homo sapiens; assay: Selectivity for human GPR40 over adrenergic alpha2A receptor (unknown origin)
[73] = organism: Homo sapiens; assay: Selectivity for human GPR40 over adrenergic beta1 receptor (unknown origin)
[74] = test system: Rattus norvegicus; assay: Increase in plasma insulin level in ZDF rat at 10 mg/kg, po dosed 30 mins before glucose challenge by OGTT method; format: functional, organism-based; parameters: dose 10 mg/kg; in short: as §1
[75] = test system: Rattus norvegicus; assay: Reduction in glucose excursion in ZDF rat at 10 mg/kg, po dosed 30 mins before glucose challenge by OGTT method; format: functional, organism-based; parameters: dose 10 mg/kg; in short: as §1
[76] = test system: Liver microsome; assay: Drug metabolism in human liver microsomes assessed as 2-methylbenzaldehyde formation at 500 uM incubated for 1 hr in presence of GSH and NADPH and by LC-MS/MS based GSH trapping assay; format: ADME

CCO[C@@H](CC(=O)O)c1ccc(O[C@@H]2CCc3c2cccc3C(F)(F)F)cc1
3.7 nM: EC50 [48]
inactive: Activity [1] | Activity [10]
active: Activity [11] | Activity [43] | Activity [45] | Activity [52]
> 100: Selectivity ratio [2] | Selectivity ratio [3] | Selectivity ratio [4] | Selectivity ratio [5] | Selectivity ratio [6] | Selectivity ratio [7] | Selectivity ratio [8] | Selectivity ratio [9] | Selectivity ratio [12] | Selectivity ratio [13] | Selectivity ratio [14] | Selectivity ratio [15] | Selectivity ratio [16] | Selectivity ratio [17] | Selectivity ratio [18] | Selectivity ratio [19] | Selectivity ratio [20] | Selectivity ratio [21] | Selectivity ratio [22] | Selectivity ratio [23] | Selectivity ratio [24] | Selectivity ratio [25] | Selectivity ratio [26] | Selectivity ratio [27] | Selectivity ratio [28] | Selectivity ratio [29] | Selectivity ratio [30] | Selectivity ratio [31] | Selectivity ratio [32] | Selectivity ratio [33] | Selectivity ratio [34] | Selectivity ratio [35] | Selectivity ratio [36] | Selectivity ratio [37] | Selectivity ratio [38] | Selectivity ratio [39] | Selectivity ratio [40] | Selectivity ratio [41] | Selectivity ratio [42] | Selectivity ratio [44] | Selectivity ratio [46] | Selectivity ratio [47] | Selectivity ratio [49] | Selectivity ratio [50] | Selectivity ratio [51] | Selectivity ratio [53] | Selectivity ratio [54] | Selectivity ratio [55] | Selectivity ratio [56] | Selectivity ratio [57] | Selectivity ratio [58] | Selectivity ratio [59] | Selectivity ratio [60] | Selectivity ratio [61] | Selectivity ratio [62] | Selectivity ratio [63] | Selectivity ratio [64] | Selectivity ratio [65] | Selectivity ratio [66] | Selectivity ratio [67] | Selectivity ratio [68] | Selectivity ratio [69] | Selectivity ratio [70] | Selectivity ratio [71] | Selectivity ratio [72] | Selectivity ratio [73]

N[C@@H](CC(=O)N1CCn2c(nnc2C(F)(F)F)C1)Cc1cc(F)c(F)cc1F
active: Activity [74] | Activity [75]

CCO[C@@H](CC(=O)O)c1ccc(O[C@@H]2CCc3ccccc32)cc1
31 nM: EC50 [48]

CCO[C@@H](CC(=O)O)c1ccc(O[C@@H]2CCc3c(C)cccc32)cc1
29 nM: EC50 [48]

CCO[C@@H](CC(=O)O)c1ccc(O[C@@H]2CCCc3ccccc32)cc1
62 nM: EC50 [48]

CCOC(CC(=O)O)c1ccc(OCc2ccccc2C)cc1 (racemic)
metabolite_detected: Drug metabolism [76]

CCO[C@@H](CC(=O)O)c1ccc(O[C@H]2CCc3ccccc32)cc1
69 nM: EC50 [48]

CCO[C@@H](CC(=O)O)c1ccc(O[C@@H]2CCc3c(Cl)cccc32)cc1
5 nM: EC50 [48]
